# Paper PMC3994405 (Clinical cancer research : an official journal of the …, 2014)
# Like-named read-outs stand apart in the source and are kept apart here.
# Test system: peptide-MHC reactive CD8 T cells in PBLs from healthy donors
# Type: cell-based, human
# Conditions: PBLs after enrichment and 2-3 weeks culture
# How it was run: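 PBLs washed in PBS with 2% FBS and stained with 0.1ug of each PE-coupled peptide-MHC multimer, 1h at 4°C. Anti-PE microbeads were added for 15 min, then magnetic column capture. Enriched cells were expanded 2–3 weeks in X-vivo with 5% human serum, 100 U/ml IL-2, 15 ng/ml IL-15, autologous negative-fraction feeders and anti-CD3/CD28 beads. Cells were then analysed by two-colour combinatorial multimer staining on lymphocyte/single/live/CD8 gates.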
Sequence,Healthy Donors: number of times a response was detected/number of investigated HLA matched individuals (HLA-A3 restriction),Healthy Donors: number of times a response was detected/number of investigated HLA matched individuals (HLA-A11 restriction),also measured
KMALHGLPR,1/14,,
LPRYFNVTL,,,Healthy Donors: number of times a response was detected/number of investigated HLA matched individuals (HLA-B7 restriction): 1/13
NLPAYSVARV,,,Healthy Donors: number of times a response was detected/number of investigated HLA matched individuals (HLA-A2 restriction): 1/16
SLFSNLMPK,,2/7A11,
TVLGRKMTPK,1/14,,
VTLRKRWVK,,1/7,
